Assay results reported in ChEMBL document CHEMBL4689842, “EUbOPEN Chemogenomics Library wave 1” (2021).

System: U2OS
Assay: Multiplex assay against U2OS
Type: toxicity, cell-based
Settings: human
Summary of the method: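 At seeding, live cells were stained with Hoechst33342, BioTracker Green Microtubule Cytoskeleton Dye, MitoTracker Red and Annexin V Alexa Fluor 680. After compound addition they were imaged on a CQ1 microscope at 37°C and 5% CO2, and CellPathfinder machine-learning gating sorted them into Hoechst high-intensity objects or normal cells, with normal cells further split into healthy, pyknosed or fragmented nuclei and pyknosed cells into mitotic or apoptotic. Tubulin, mitochondrial-mass and membrane-permeability phenotypes are given as per cents of cells with healthy nuclei.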

[1] = 12 h, 1 µM, compound concentration 1 uM, replicate 1
[2] = 12 h, 1 µM, compound concentration 1 uM, replicate 2
[3] = 12 h, 10 µM, compound concentration 10 uM, replicate 1
[4] = 12 h, 10 µM, compound concentration 10 uM, replicate 2
[5] = 24 h, 1 µM, compound concentration 1 uM, replicate 1
[6] = 24 h, 1 µM, compound concentration 1 uM, replicate 2
[7] = 24 h, 10 µM, compound concentration 10 uM, replicate 1
[8] = 24 h, 10 µM, compound concentration 10 uM, replicate 2
[9] = 48 h, 1 µM, compound concentration 1 uM, replicate 1
[10] = 48 h, 1 µM, compound concentration 1 uM, replicate 2
[11] = 48 h, 10 µM, compound concentration 10 uM, replicate 1
[12] = 48 h, 10 µM, compound concentration 10 uM, replicate 2

Cl.O=C(O)c1cc(-c2ccc(C3CCNCC3)cc2)c2ccc(-c3ccc(C(F)(F)F)cc3)cc2c1
Population Apoptotic (%) [1]: 25%
Population Fragmented Nuclei (%) [1]: 16%
Population Healthy Nuclei (%) [1]: 67%
Population Hoechst High Intensity Objects (%) [1]: 7%
Population Membrane Permeable-Phenotype (%) [1]: 8%
Population Mitochondria Different-Phenotype (%) [1]: 9%
Population Mitotic Cells (%) [1]: 74%
Population Normal (%) [1]: 92%
Population Pyknosed Nuclei (%) [1]: 16%
Population Tubulin-Different-Phenotype (%) [1]: 15%
Total Cell Count [1]: 201
Population Apoptotic (%) [2]: 50%
Population Fragmented Nuclei (%) [2]: 11%
Population Healthy Nuclei (%) [2]: 83%
Population Hoechst High Intensity Objects (%) [2]: 5%
Population Membrane Permeable-Phenotype (%) [2]: 3%
Population Mitochondria Different-Phenotype (%) [2]: 16%
Population Mitotic Cells (%) [2]: 50%
Population Normal (%) [2]: 94%
Population Pyknosed Nuclei (%) [2]: 5%
Population Tubulin-Different-Phenotype (%) [2]: 36%
Total Cell Count [2]: 60
Population Apoptotic (%) [3]: 41%
Population Healthy Nuclei (%) [3]: 74%
Population Hoechst High Intensity Objects (%) [3]: 2%
Population Membrane Permeable-Phenotype (%) [3]: 5%
Population Mitochondria Different-Phenotype (%) [3]: 17%
Population Mitotic Cells (%) [3]: 58%
Population Normal (%) [3]: 97%
Population Pyknosed Nuclei (%) [3]: 11%
Population Tubulin-Different-Phenotype (%) [3]: 14%
Total Cell Count [3]: 181
Population Apoptotic (%) [4]: 60%
Population Fragmented Nuclei (%) [4]: 14%
Population Healthy Nuclei (%) [4]: 64%
Population Hoechst High Intensity Objects (%) [4]: 14%
Population Membrane Permeable-Phenotype (%) [4]: 10%
Population Mitochondria Different-Phenotype (%) [4]: 13%
Population Mitotic Cells (%) [4]: 40%
Population Normal (%) [4]: 85%
Population Pyknosed Nuclei (%) [4]: 21%
Population Tubulin-Different-Phenotype (%) [4]: 23%
Total Cell Count [4]: 38
Population Apoptotic (%) [5]: 35%
Population Healthy Nuclei (%) [5]: 81%
Population Hoechst High Intensity Objects (%) [5]: 7%
Population Membrane Permeable-Phenotype (%) [5]: 3%
Population Mitotic Cells (%) [5]: 64%
Population Normal (%) [5]: 92%
Population Pyknosed Nuclei (%) [5]: 6%
Population Tubulin-Different-Phenotype (%) [5]: 12%
Total Cell Count [5]: 249
Population Apoptotic (%) [6]: 20%
Population Fragmented Nuclei (%) [6]: 11%
Population Healthy Nuclei (%) [6]: 79%
Population Hoechst High Intensity Objects (%) [6]: 3%
Population Membrane Permeable-Phenotype (%) [6]: 4%
Population Mitochondria Different-Phenotype (%) [6]: 9%
Population Mitotic Cells (%) [6]: 80%
Population Normal (%) [6]: 96%
Population Pyknosed Nuclei (%) [6]: 9%
Population Tubulin-Different-Phenotype (%) [6]: 30%
Total Cell Count [6]: 62
Population Apoptotic (%) [7]: 41%
Population Fragmented Nuclei (%) [7]: 13%
Population Healthy Nuclei (%) [7]: 72%
Population Hoechst High Intensity Objects (%) [7]: 4%
Population Membrane Permeable-Phenotype (%) [7]: 4%
Population Mitochondria Different-Phenotype (%) [7]: 12%
Population Mitotic Cells (%) [7]: 58%
Population Normal (%) [7]: 95%
Population Pyknosed Nuclei (%) [7]: 13%
Population Tubulin-Different-Phenotype (%) [7]: 13%
Total Cell Count [7]: 227
Population Apoptotic (%) [8]: 61%
Population Fragmented Nuclei (%) [8]: 17%
Population Healthy Nuclei (%) [8]: 61%
Population Hoechst High Intensity Objects (%) [8]: 8%
Population Membrane Permeable-Phenotype (%) [8]: 7%
Population Mitochondria Different-Phenotype (%) [8]: 5%
Population Mitotic Cells (%) [8]: 38%
Population Normal (%) [8]: 91%
Population Pyknosed Nuclei (%) [8]: 20%
Population Tubulin-Different-Phenotype (%) [8]: 16%
Total Cell Count [8]: 56
Population Apoptotic (%) [9]: 17%
Population Fragmented Nuclei (%) [9]: 9%
Population Healthy Nuclei (%) [9]: 81%
Population Hoechst High Intensity Objects (%) [9]: 3%
Population Membrane Permeable-Phenotype (%) [9]: 1%
Population Mitochondria Different-Phenotype (%) [9]: 17%
Population Mitotic Cells (%) [9]: 82%
Population Normal (%) [9]: 96%
Population Pyknosed Nuclei (%) [9]: 9%
Population Tubulin-Different-Phenotype (%) [9]: 12%
Total Cell Count [9]: 359
Population Apoptotic (%) [10]: 33%
Population Fragmented Nuclei (%) [10]: 6%
Population Healthy Nuclei (%) [10]: 89%
Population Hoechst High Intensity Objects (%) [10]: 2%
Population Membrane Permeable-Phenotype (%) [10]: 4%
Population Mitochondria Different-Phenotype (%) [10]: 11%
Population Mitotic Cells (%) [10]: 66%
Population Normal (%) [10]: 97%
Population Pyknosed Nuclei (%) [10]: 3%
Population Tubulin-Different-Phenotype (%) [10]: 32%
Total Cell Count [10]: 95
Population Apoptotic (%) [11]: 45%
Population Fragmented Nuclei (%) [11]: 12%
Population Healthy Nuclei (%) [11]: 65%
Population Hoechst High Intensity Objects (%) [11]: 5%
Population Membrane Permeable-Phenotype (%) [11]: 5%
Population Mitochondria Different-Phenotype (%) [11]: 7%
Population Mitotic Cells (%) [11]: 54%
Population Normal (%) [11]: 94%
Population Pyknosed Nuclei (%) [11]: 21%
Population Tubulin-Different-Phenotype (%) [11]: 14%
Total Cell Count [11]: 332
Population Apoptotic (%) [12]: 75%
Population Fragmented Nuclei (%) [12]: 17%
Population Healthy Nuclei (%) [12]: 66%
Population Hoechst High Intensity Objects (%) [12]: 10%
Population Membrane Permeable-Phenotype (%) [12]: 13%
Population Mitochondria Different-Phenotype (%) [12]: 13%
Population Mitotic Cells (%) [12]: 25%
Population Normal (%) [12]: 89%
Population Pyknosed Nuclei (%) [12]: 16%
Population Tubulin-Different-Phenotype (%) [12]: 21%
Total Cell Count [12]: 80
